Experimental data from ChEMBL document CHEMBL3272012, “5-(Tetradecyloxy)-2-furancarboxylic acid and related hypolipidemic fatty acid-like alkyloxyarylcarboxylic acids” (J Med Chem, 1977).
Activity calls are given as the source filed them. No cut-off for these calls is given here.

Tests used:
Rattus norvegicus [1] = assay: Hypolipidemic activity in Wistar rat assessed as reduction in plasma cholesterol level at 443 umol/kg/day administered through diet for 4 days; assay type: functional; settings: 96 h
In short: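 Young male Wistar rats, 170-190 g initial weight, groups of six, given compound mixed thoroughly into Purina Lab Chow ad libitum for 4 or 10 days as stated. Daily dose calculated from food consumption and body weight. Bled by cardiac puncture at end of treatment; plasma cholesterol measured by automated procedure. Expressed as percent reduction versus simultaneous untreated control group; Student's t test.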

Rattus norvegicus [2] = assay: Hypolipidemic activity in Wistar rat assessed as reduction in plasma triglyceride level at 443 umol/kg/day administered through diet for 4 days; assay type: functional; settings: 96 h
In short: (§1)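 Young male Wistar rats (initial weight 170-190 g), groups of six, fed compound mixed into Purina Lab Chow ad libitum for 4 or 10 days; daily dose calculated from food consumption and body weight. Bled by cardiac puncture; plasma cholesterol and triglycerides by automated procedures; percent reduction versus simultaneous untreated controls, Student's t test.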

Rattus norvegicus [3] = assay: Increase in liver weight in Wistar rat at 443 umol/kg/day administered through diet for 4 days; assay type: ADME, organism-based; settings: in vivo, po, 96 h
Rattus norvegicus [4] = assay: Increase in cholesterol level in Wistar rat liver at 443 umol/kg/day administered through diet for 4 days; assay type: ADME, organism-based; settings: in vivo, po, 96 h
Rattus norvegicus [5] = assay: Hypolipidemic activity in Wistar rat assessed as reduction in plasma cholesterol level at 403 umol/kg/day administered through diet for 4 days; assay type: functional; settings: 96 h
In short: (§2)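 Young male Wistar rats, 170-190 g at start, in groups of six, given compound mixed into Purina Lab Chow ad libitum for 4 or 10 days as stated. Daily dose was calculated from food consumption and body weight. Plasma was taken by cardiac puncture at the end and cholesterol measured by automated procedure. Results are % reduction versus a concurrent untreated control group, with Student's t test.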

Rattus norvegicus [6] = assay: Hypolipidemic activity in Wistar rat assessed as reduction in plasma triglyceride level at 403 umol/kg/day administered through diet for 4 days; assay type: functional; settings: 96 h
Rattus norvegicus [7] = assay: Increase in cholesterol level in Wistar rat liver at 403 umol/kg/day administered through diet for 4 days; assay type: ADME, organism-based; settings: in vivo, po, 96 h
Rattus norvegicus [8] = assay: Increase in liver weight in Wistar rat at 403 umol/kg/day administered through diet for 4 days; assay type: ADME, organism-based; settings: in vivo, po, 96 h
Rattus norvegicus [9] = assay: Hypolipidemic activity in Wistar rat assessed as reduction in plasma cholesterol level at 154 umol/kg/day administered through diet for 10 days; assay type: functional; settings: 240 h; in short: as §2
Rattus norvegicus [10] = assay: Hypolipidemic activity in Wistar rat assessed as reduction in plasma cholesterol level at 314 umol/kg/day administered through diet for 10 days; assay type: functional; settings: 240 h; in short: as §2
Rattus norvegicus [11] = assay: Hypolipidemic activity in Wistar rat assessed as reduction in plasma cholesterol level at 410 umol/kg/day administered through diet for 4 days; assay type: functional; settings: 96 h; in short: as §2
Rattus norvegicus [12] = assay: Hypolipidemic activity in Wistar rat assessed as reduction in plasma cholesterol level at 583 umol/kg/day administered through diet for 10 days; assay type: functional; settings: 240 h; in short: as §1
Rattus norvegicus [13] = assay: Hypolipidemic activity in Wistar rat assessed as reduction in plasma triglyceride level at 154 umol/kg/day administered through diet for 10 days; assay type: functional; settings: 240 h
In short: (§3)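 Young male Wistar rats, 170-190 g initial weight, six per group, fed drug mixed thoroughly into Purina Lab Chow ad libitum for the stated days; daily dose calculated from food consumption and body weight. Bled by cardiac puncture at end; plasma cholesterol and triglycerides by automated procedures, expressed as percent reduction versus simultaneous untreated controls; Student's t test.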

Rattus norvegicus [14] = assay: Hypolipidemic activity in Wistar rat assessed as reduction in plasma triglyceride level at 314 umol/kg/day administered through diet for 10 days; assay type: functional; settings: 240 h; in short: as §3
Rattus norvegicus [15] = assay: Hypolipidemic activity in Wistar rat assessed as reduction in plasma triglyceride level at 410 umol/kg/day administered through diet for 4 days; assay type: functional; settings: 96 h
Rattus norvegicus [16] = assay: Hypolipidemic activity in Wistar rat assessed as reduction in plasma triglyceride level at 583 umol/kg/day administered through diet for 10 days; assay type: functional; settings: 240 h
Rattus norvegicus [17] = assay: Increase in cholesterol level in Wistar rat liver at 154 umol/kg/day administered through diet for 10 days; assay type: ADME, organism-based; settings: in vivo, po, 240 h
Rattus norvegicus [18] = assay: Increase in cholesterol level in Wistar rat liver at 314 umol/kg/day administered through diet for 10 days; assay type: ADME, organism-based; settings: in vivo, po, 240 h
Rattus norvegicus [19] = assay: Increase in cholesterol level in Wistar rat liver at 410 umol/kg/day administered through diet for 4 days; assay type: ADME, organism-based; settings: in vivo, po, 96 h
Rattus norvegicus [20] = assay: Increase in cholesterol level in Wistar rat liver at 583 umol/kg/day administered through diet for 10 days; assay type: ADME, organism-based; settings: in vivo, po, 240 h
Rattus norvegicus [21] = assay: Inhibition of cholesterol biosynthesis in Ad Lib fed Wistar rat liver assessed as sodium [1-14C]acetate incorporation at 154 mg/kg/day administered through diet for 7 days measured 1 hr after labeled acetate challenge by liquid scintillation spectrometry (reference value: 12.7 +/- 2.6 x 10^-3 dpm); assay type: functional
Rattus norvegicus [22] = assay: Inhibition of cholesterol biosynthesis in meal fed Wistar rat liver assessed as sodium [1-14C]acetate incorporation at 95 mg/kg/day administered through diet for 7 days measured 1 hr after labeled acetate challenge by liquid scintillation spectrometry (reference value: 41.3 +/- 3.2 x 10^-3 dpm); assay type: functional
Rattus norvegicus [23] = assay: Increase in liver weight in Wistar rat at 154 umol/kg/day administered through diet for 10 days; assay type: ADME, organism-based; settings: in vivo, po, 240 h
Rattus norvegicus [24] = assay: Increase in liver weight in Wistar rat at 314 umol/kg/day administered through diet for 10 days; assay type: ADME, organism-based; settings: in vivo, po, 240 h
Rattus norvegicus [25] = assay: Increase in liver weight in Wistar rat at 410 umol/kg/day administered through diet for 4 days; assay type: ADME, organism-based; settings: in vivo, po, 96 h
Rattus norvegicus [26] = assay: Increase in liver weight in Wistar rat at 583 umol/kg/day administered through diet for 10 days; assay type: ADME, organism-based; settings: in vivo, po, 240 h
Rattus norvegicus [27] = assay: Inhibition of fatty acid biosynthesis in Ad Lib fed Wistar rat liver assessed as sodium [1-14C]acetate incorporation at 154 mg/kg/day administered through diet for 7 days measured 1 hr after labeled acetate challenge by liquid scintillation spectrometry (reference value: 27.2 +/- 4.8 x 10^-3 dpm); assay type: functional
Rattus norvegicus [28] = assay: Inhibition of fatty acid biosynthesis in meal fed Wistar rat liver assessed as sodium [1-14C]acetate incorporation at 95 mg/kg/day administered through diet for 7 days measured 1 hr after labeled acetate challenge by liquid scintillation spectrometry (reference value: 182 +/- 22 x 10^-3 dpm); assay type: functional
Rattus norvegicus [29] = assay: Inhibition of cholesterol synthesis in Wistar rat liver assessed as drug incorporation into triglycerides administered for 2 weeks by gas chromatography; assay type: functional, organism-based
Rattus norvegicus [30] = assay: Inhibition of cholesterol synthesis in Wistar rat liver assessed as drug incorporation into cholesterol ester administered for 2 weeks by gas chromatography; assay type: functional, organism-based
Rattus norvegicus [31] = assay: Inhibition of fatty acid synthesis in Wistar rat liver assessed as drug incorporation into phospholipid administered for 2 weeks by gas chromatography; assay type: functional, organism-based
Rhesus monkey [32] = assay: Hypolipidemic activity in rhesus monkey assessed as reduction in plasma cholesterol level at 92 umol/kg/day administered for 28 days; assay type: functional; settings: Macaca mulatta, 672 h
Rhesus monkey [33] = assay: Hypolipidemic activity in rhesus monkey assessed as reduction in plasma cholesterol level at 308 umol/kg/day administered for 28 days; assay type: functional; settings: Macaca mulatta, 672 h
Rattus norvegicus [34] = assay: Hypolipidemic activity in Wistar rat assessed as reduction in plasma triglyceride level at 358 umol/kg/day administered through diet for 10 days; assay type: functional; settings: 240 h
In short: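 Young male Wistar rats, 170-190 g at start, six per group, given compound mixed into Purina Lab Chow, fed ad libitum for 4 or 10 days. Daily dose calculated from food consumption and body weight. Rats bled by cardiac puncture at end of treatment. Plasma triglycerides determined by automated procedure. Expressed as percent reduction versus a concurrent untreated control group, Student's t test.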

Rattus norvegicus [35] = assay: Hypolipidemic activity in Wistar rat assessed as reduction in plasma triglyceride level at 193 umol/kg/day administered through diet for 10 days; assay type: functional; settings: 240 h; in short: as §3
Rattus norvegicus [36] = assay: Hypolipidemic activity in Wistar rat assessed as reduction in plasma triglyceride level at 96 umol/kg/day administered through diet for 10 days; assay type: functional; settings: 240 h
Rattus norvegicus [37] = assay: Hypolipidemic activity in Wistar rat assessed as reduction in plasma cholesterol level at 358 umol/kg/day administered through diet for 10 days; assay type: functional; settings: 240 h; in short: as §2
Rattus norvegicus [38] = assay: Hypolipidemic activity in Wistar rat assessed as reduction in plasma cholesterol level at 193 umol/kg/day administered through diet for 10 days; assay type: functional; settings: 240 h; in short: as §2
Rattus norvegicus [39] = assay: Hypolipidemic activity in Wistar rat assessed as reduction in plasma cholesterol level at 96 umol/kg/day administered through diet for 10 days; assay type: functional; settings: 240 h; in short: as §3
Rattus norvegicus [40] = assay: Increase in liver weight in Wistar rat at 358 umol/kg/day administered through diet for 10 days; assay type: ADME, organism-based; settings: in vivo, po, 240 h
Rattus norvegicus [41] = assay: Increase in liver weight in Wistar rat at 193 umol/kg/day administered through diet for 10 days; assay type: ADME, organism-based; settings: in vivo, po, 240 h
Rattus norvegicus [42] = assay: Increase in liver weight in Wistar rat at 96 umol/kg/day administered through diet for 10 days; assay type: ADME, organism-based; settings: in vivo, po, 240 h
Rattus norvegicus [43] = assay: Increase in cholesterol level in Wistar rat liver at 358 umol/kg/day administered through diet for 10 days; assay type: ADME, organism-based; settings: in vivo, po, 240 h
Rattus norvegicus [44] = assay: Increase in cholesterol level in Wistar rat liver at 193 umol/kg/day administered through diet for 10 days; assay type: ADME, organism-based; settings: in vivo, po, 240 h
Rattus norvegicus [45] = assay: Increase in cholesterol level in Wistar rat liver at 96 umol/kg/day administered through diet for 10 days; assay type: ADME, organism-based; settings: in vivo, po, 240 h

`CCCCCCCCCCCCCCOc1ccc(C(=O)OCC)o1` showed an inhibition in vivo at 443 µmol/kg (Rattus norvegicus [1]) of 30%, an inhibition in vivo at 443 µmol/kg (Rattus norvegicus [2]) of 64% and an Activity (Rattus norvegicus [3]) of 6%. For the same molecule, the Activity (Rattus norvegicus [4]) was 0%.
In the case of `CCCCCCCCCCCCCCOc1ccc(C(=O)n2ccnc2)o1`, the inhibition in vivo at 403 µmol/kg (Rattus norvegicus [5]) is reported as 22%, the inhibition in vivo at 403 µmol/kg (Rattus norvegicus [6]) is reported as 39% and the Activity (Rattus norvegicus [7]) is reported as 1%. For the same molecule, the Activity (Rattus norvegicus [8]) was 14%.
`CCCCCCCCCCCCCCOc1ccc(C(=O)O)o1` [TOFA] showed an inhibition in vivo at 154 µmol/kg (Rattus norvegicus [9]) of 12%, an inhibition in vivo at 314 µmol/kg (Rattus norvegicus [10]) of 38% and an inhibition in vivo at 410 µmol/kg (Rattus norvegicus [11]) of 40%. The inhibition in vivo at 583 µmol/kg (Rattus norvegicus [12]) was 64%, the inhibition in vivo at 154 µmol/kg (Rattus norvegicus [13]) was 27% and the inhibition in vivo at 314 µmol/kg (Rattus norvegicus [14]) was 61%. For the same molecule, the inhibition in vivo at 410 µmol/kg (Rattus norvegicus [15]) was 75%, the inhibition in vivo at 583 µmol/kg (Rattus norvegicus [16]) was 92% and the Activity (Rattus norvegicus [17]) was 5%. The Activity (Rattus norvegicus [18]) was 0%, the Activity (Rattus norvegicus [19]) was 12% and the Activity (Rattus norvegicus [20]) was 0%. For the same molecule, the Activity (Rattus norvegicus [21]) was 14900 dpm, the Activity (Rattus norvegicus [22]) was 40800 dpm and the Activity (Rattus norvegicus [23]) was 1%. It also gave an Activity (Rattus norvegicus [24]) of 15%, an Activity (Rattus norvegicus [25]) of 6% and an Activity (Rattus norvegicus [26]) of 33%. The Activity (Rattus norvegicus [27]) was 22800 dpm, the Activity (Rattus norvegicus [28]) was 60000 dpm and the inhibition (Rattus norvegicus [29]) was “inactive”. The inhibition (Rattus norvegicus [30]) was “inactive”, the inhibition (Rattus norvegicus [31]) was “Active” and the inhibition in vivo at 92 µmol/kg (Rhesus monkey [32]) was 10%. The inhibition in vivo at 308 µmol/kg (Rhesus monkey [33]) was 24%.
`CCCCCCCCCCCCCCOc1ccc(C(=O)CC(=O)OCC)cc1` showed an inhibition in vivo at 358 µmol/kg (Rattus norvegicus [34]) of 59%, an inhibition in vivo at 193 µmol/kg (Rattus norvegicus [35]) of 43% and an inhibition in vivo at 96 µmol/kg (Rattus norvegicus [36]) of 44%. It also gave an inhibition in vivo at 358 µmol/kg (Rattus norvegicus [37]) of 30%, an inhibition in vivo at 193 µmol/kg (Rattus norvegicus [38]) of 20% and an inhibition in vivo at 96 µmol/kg (Rattus norvegicus [39]) of 13%. The Activity (Rattus norvegicus [40]) was 3%, the Activity (Rattus norvegicus [41]) was 1% and the Activity (Rattus norvegicus [42]) was 1%. The Activity (Rattus norvegicus [43]) was 10%, the Activity (Rattus norvegicus [44]) was 11% and the Activity (Rattus norvegicus [45]) was 0%.
